ChEMBL document CHEMBL1122333, “Synthesis and biological activities of the Z isomers of carbapenem antibiotics” (J Med Chem, 1983)

Key:
Klebsiella pneumoniae [1] = test: Tested for beta-lactamase inhibitory activity of the 5,6-cis-carbapenem antibiotic on penicillinase against Klebsiella pneumoniae TN1698; format: functional, organism-based; conditions: for IC50: Klebsiella pneumoniae, read-out: I50
Proteus mirabilis = test: Tested for minimum inhibitory concentration against […] IFO 3849; format: functional
Outline: (§1)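 Agar dilution MIC on Trypticase soy agar. Each plate was inoculated with one loopful of a 10^8 cfu/mL bacterial suspension.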

Staphylococcus aureus [2] = test: Tested for beta-lactamase inhibitory activity of the 5,6-cis-carbapenem antibiotic on penicillinase against Staphylococcus aureus 1840; format: functional, organism-based; conditions: read-out: I50
Serratia marcescens [3] = test: beta-lactamase inhibitory activity of the 5,6-cis-carbapenem antibiotic on cephalosporinase against Serratia marcescens TN81; format: functional, organism-based, serratia marcesc; conditions: for IC50: Serratia marcescens, read-out: I50
Citrobacter freundii = test: Tested for minimum inhibitory concentration against […] IFO 12681; format: functional; outline: as §1
Morganella morganii = test: Tested for minimum inhibitory concentration against […] IFO 3168; format: functional; outline: as §1
Proteus vulgaris [4] = test: beta-lactamase inhibitory activity of the 5,6-cis-carbapenem antibiotic on cephalosporinase against Proteus vulgaris GN4413; format: functional, organism-based; conditions: for IC50: Proteus vulgaris, read-out: I50
Staphylococcus aureus [5] = test: Tested for minimum inhibitory concentration against Staphylococcus aureus 308 A-1; format: functional; outline: as §1
Escherichia coli [6] = test: Tested for minimum inhibitory concentration against Escherichia coli T-7; format: functional; outline: as §1
[7] = system: Acinetobacter calcoaceticus; test: Minimum inhibitory concentration against Acinetobacter calcoacet IFO 13006; format: functional
Outline: (§2)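 MIC by agar dilution on Trypticase soy agar. Inoculum was one loopful of a 10^8 cfu/mL bacterial suspension.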

Pseudomonas aeruginosa = test: Tested for minimum inhibitory concentration against Pseudomonas aeruginosa IFO 3455; format: functional; outline: as §1
Enterobacter cloacae = test: Tested for minimum inhibitory concentration against […] IFO 12937; format: functional; outline: as §1
Proteus vulgaris [8] = test: Tested for minimum inhibitory concentration against Proteus vulgaris IFO 3988; format: functional; outline: as §2
Escherichia coli [9] = test: Tested for inhibition of intraperitoneal infection against Escherichia coli O-111; format: functional
Outline: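 Protection assay run in Slc:ICR mice. ED50 was calculated by the Reed and Muench method from survival recorded 5 days after infection.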

Escherichia coli [10] = test: Tested for minimum inhibitory concentration against Escherichia coli O-111; format: functional; outline: as §2
[11] = (§3) Half-life of 10% mouse kidney homogenate is tested; format: ADME; conditions: 10% mouse kidney homogenate
Outline: (§4)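 Carbapenem at 50 μg/mL incubated in 10% mouse kidney homogenate at 30 °C to assess stability to mouse renal enzyme(s).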

Serratia marcescens [12] = test: Tested for minimum inhibitory concentration against Serratia marcescens 12648 on cefotiam at a concentration of 0.1 ug/mL into the agar plate
Proteus vulgaris [13] = test: Minimum inhibitory concentration against Proteus vulgaris GN4815 on cefotiam at a concentration of 0.1 ug/mL into the agar plate
Staphylococcus aureus [14] = test: Tested for minimum inhibitory concentration against Staphylococcus aureus 1840 on ampicillin at a concentration of 0.1 ug/mL into the agar plate; format: functional
Klebsiella pneumoniae [15] = test: Tested for minimum inhibitory concentration against Klebsiella pneumoniae TN1655 on ampicillin at a concentration of 0.1 ug/mL into the agar plate; format: functional
Klebsiella pneumoniae [16] = test: Tested for minimum inhibitory concentration against Klebsiella pneumoniae DT; format: functional; outline: as §1
Serratia marcescens [17] = test: Tested for minimum inhibitory concentration against Serratia marcescens IFO 12648; format: functional; outline: as §1
[18] = tested for minimum inhibitory concentration against […] 12486 on ampicillin at a concentration of 0.1 ug/mL into the agar plate; format: functional
Mus musculus = organism: Mus musculus; test: as §3; format: ADME; conditions: in vitro; outline: as §4
Klebsiella pneumoniae [19] = test: Tested for minimum inhibitory concentration against Klebsiella pneumoniae TN1655 on ampicillin at a concentration of 0.1 ug/mL into the agar plate
Proteus vulgaris [20] = test: tested for minimum inhibitory concentration against Proteus vulgaris GN4815 on cefotiam at a concentration of 0.1 ug/mL into the agar plate
Proteus vulgaris [21] = test: Tested for minimum inhibitory concentration against Proteus vulgaris GN4815 on cefotiam at a concentration of 0.1 ug/mL into the agar plate
[22] = Escherichia coli, ip, read-out: ED50
[23] = Acinetobacter calcoaceticus, IFO 13006, read-out: MIC
[24] = Pseudomonas aeruginosa, IFO 3455, read-out: MIC

Row | Structure (SMILES) | IC50 (Klebsiella pneumoniae [1]) [ng/mL] | IC50 (Staphylococcus aureus [2]) [µg/mL] | IC50 (Serratia marcescens [3]) [µg/mL] | IC50 (Proteus vulgaris [4]) [µg/mL] | half-life [11] [min] | MIC (Serratia marcescens [12]) [µg/mL] | MIC (Proteus vulgaris [13]) [µg/mL] | MIC (Staphylococcus aureus [14]) [µg/mL] | MIC (Klebsiella pneumoniae [15]) [µg/mL] | ED50 (Escherichia coli [9]; [22]) [mg/kg] | other results
1 | CC(=O)N/C=C/[S+]([O-])C1=C(C(=O)[O-])N2C(=O)[C@@H](C(C)(C)O)[C@H]2C1.[Na+] (stereo in doubt; 20) | 80 | 0.54 | 0.00078 | 0.0028 | – | – | – | – | – | 28.1 | MIC (Proteus mirabilis): 12.5 µg/mL; MIC (Citrobacter freundii): 3.13 µg/mL; MIC (Morganella morganii): 25 µg/mL; MIC (Staphylococcus aureus [5]): 3.13 µg/mL; MIC (Escherichia coli [6]): 25 µg/mL; MIC [7]: 12.5 µg/mL; MIC (Pseudomonas aeruginosa): 25 µg/mL; MIC (Enterobacter cloacae): 25 µg/mL; MIC (Proteus vulgaris [8]): 12.5 µg/mL
2 | CC(=O)N/C=C\[S+]([O-])C1=C(C(=O)[O-])N2C(=O)[C@@H](C(C)(C)O)[C@H]2C1.[Na+] (stereo in doubt; 11) | – | – | – | – | – | 12.5 | – | 6.25 | 3.13 | – | I50 (Klebsiella pneumoniae [1]): 3.8 ng/mL; MIC (Proteus mirabilis): 12.5 µg/mL; I50 (Serratia marcescens [3]): 0.34 ng/mL; MIC (Klebsiella pneumoniae [16]): 3.13 µg/mL; MIC (Escherichia coli [10]): <0.1 µg/mL; MIC (Morganella morganii): 12.5 µg/mL; I50 (Proteus vulgaris [4]): 1.1 ng/mL; MIC (Serratia marcescens [17]): 3.13 µg/mL; MIC [7, 23]: 50 µg/mL; MIC (Proteus vulgaris [8]): 25 µg/mL
3 | CC(=O)N/C=C/[S+]([O-])C1=C(C(=O)[O-])N2C(=O)[C@@H](C(C)(C)O)[C@H]2C1.[Na+] (stereo in doubt; 2) | – | – | – | – | – | – | – | – | – | – | MIC (Citrobacter freundii): 0.2 µg/mL; MIC (Escherichia coli [10]): <0.1 µg/mL; MIC (Proteus vulgaris [8]): 3.13 µg/mL; ED50 (Escherichia coli [9]): 20 mg/kg
4 | CC(=O)N/C=C\[S+]([O-])C1=C(C(=O)[O-])N2C(=O)[C@@H](C(C)(C)O)[C@H]2C1.[Na+] (stereo in doubt; 22) | – | 0.59 | – | – | – | – | – | – | – | – | I50 (Klebsiella pneumoniae [1]): 110 ng/mL; MIC (Proteus mirabilis): 50 µg/mL; I50 (Serratia marcescens [3]): 3.3 ng/mL; MIC (Citrobacter freundii): 12.5 µg/mL; MIC (Klebsiella pneumoniae [16]): 12.5 µg/mL; MIC (Morganella morganii): 100 µg/mL; I50 (Proteus vulgaris [4]): 14 ng/mL; MIC (Staphylococcus aureus [5]): 3.13 µg/mL; MIC (Serratia marcescens [17]): 25 µg/mL; MIC (Escherichia coli [6]): 25 µg/mL; MIC (Enterobacter cloacae): 50 µg/mL; MIC (Proteus vulgaris [8]): 100 µg/mL; T1/2 (Mus musculus): > 250 min
5 | CC(=O)N/C=C\[S+]([O-])C1=C(C(=O)[O-])N2C(=O)[C@@H](C(C)(C)OS(=O)(=O)[O-])[C@H]2C1.[Na+].[Na+] (some centres undefined) | 1 | 0.24 | 0.018 | 0.00055 | – | 12.5 | 0.78 | 50 | 3.13 | > 50 | –
6 | CC(=O)N/C=C/[S+]([O-])C1=C(C(=O)[O-])N2C(=O)[C@@H](C(C)(C)OS(=O)(=O)[O-])[C@H]2C1.[Na+].[Na+] (some centres undefined) | 5.2 | 0.21 | – | 0.00037 | 37 | 6.25 | 1.56 | – | 6.25 | > 100 | I50 (Serratia marcescens [3]): 55 ng/mL; MIC (Serratia marcescens [17]; Serratia marcescens, IFO 12648, read-out: MIC): 12.5 µg/mL
7 | CC(=O)N/C=C\[S+]([O-])C1=C(C(=O)[O-])N2C(=O)[C@@H](C(C)O)[C@H]2C1.[Na+] (some centres undefined) | 2.4 | 0.00055 | 0.00029 | 0.019 | – | – | – | 6.25 | – | – | MIC (Klebsiella pneumoniae [19]): 100 µg/mL; MIC (Proteus vulgaris [20]): 400 µg/mL

Continued, in another order:

Row | IC50 (Klebsiella pneumoniae [1]) [ng/mL] | IC50 (Staphylococcus aureus [2]) [µg/mL] | IC50 (Serratia marcescens [3]) [µg/mL] | IC50 (Proteus vulgaris [4]) [µg/mL] | half-life [11] [min] | MIC (Serratia marcescens [12]) [µg/mL] | MIC (Proteus vulgaris [13]) [µg/mL] | MIC (Staphylococcus aureus [14]) [µg/mL] | MIC (Klebsiella pneumoniae [15]) [µg/mL] | Structure (SMILES) | ED50 (Escherichia coli [9]; [22]) [mg/kg] | other results
8 | – | – | – | – | 12 | – | – | – | – | CC(=O)N/C=C/SC1=C(C(=O)[O-])N2C(=O)[C@@H](C(C)O)[C@H]2C1.[Na+] (some centres undefined) | > 50 | MIC (Escherichia coli [10]; Escherichia coli, read-out: MIC): 0.39 µg/mL; MIC [7, 23]: 3.13 µg/mL; MIC (Pseudomonas aeruginosa; [24]): 100 µg/mL; MIC (Proteus vulgaris [8]; Proteus vulgaris, IFO 3988, read-out: MIC): 3.13 µg/mL
9 | 220 | – | 0.0053 | 0.017 | 19 | 12.5 | 25 | 12.5 | 100 | CC(=O)N/C=C\SC1=C(C(=O)[O-])N2C(=O)[C@@H](C(C)(C)O)[C@H]2C1.[Na+] | > 50 | –
10 | – | – | – | – | 7 | – | – | – | – | CC(=O)N/C=C/SC1=C(C(=O)[O-])N2C(=O)[C@@H](C(C)(C)OS(=O)(=O)[O-])[C@H]2C1.[Na+].[Na+] | > 50 | –
11 | 0.08 | 0.0034 | 0.00034 | 0.00016 | – | 25 | 50 | 50 | – | CC(=O)N/C=C\[S+]([O-])C1=C(C(=O)[O-])N2C(=O)[C@@H](C(C)OS(=O)(=O)[O-])[C@H]2C1.[Na+].[Na+] (some centres undefined) | – | –
12 | – | – | – | – | 8 | – | – | – | – | CC(=O)N/C=C/SC1=C(C(=O)[O-])N2C(=O)[C@@H](C(C)(C)O)[C@H]2C1.[Na+] | > 50 | –
13 | 1.8 | 0.014 | 0.001 | 0.00035 | 42 | – | 1.56 | – | 25 | CC(=O)N/C=C\SC1=C(C(=O)[O-])N2C(=O)[C@@H](C(C)OS(=O)(=O)[O-])[C@H]2C1.[Na+].[Na+] (some centres undefined) | > 50 | MIC [18]: 12.5 µg/mL
14 | 28 | 1 | 0.051 | 0.0038 | 19 | 25 | 1.56 | 50 | 50 | CC(=O)N/C=C\SC1=C(C(=O)[O-])N2C(=O)[C@@H](C(C)(C)OS(=O)(=O)[O-])[C@H]2C1.[Na+].[Na+] | > 50 | –
15 | – | – | – | – | 21 | – | – | – | – | CC(=O)N/C=C/SC1=C(C(=O)[O-])N2C(=O)[C@@H](C(C)OS(=O)(=O)[O-])[C@H]2C1.[Na+].[Na+] (some centres undefined) | > 50 | MIC (Pseudomonas aeruginosa; [24]): 3.13 µg/mL
16 | 320 | 0.065 | 0.0011 | 1.5 | 40 | 25 | – | 1.56 | 100 | CC(=O)[N-]/C=C/SC1=C(C(=O)[O-])N2C(=O)[C@@H](C(C)O)[C@H]2C1.[Na+].[Na+] (some centres undefined) | 17.7 | MIC (Proteus vulgaris [21]): 400 µg/mL
